One assay relates to K562. Kind of assay: Cytotoxicity against human K562 cells after 96 hrs by trypan blue exclusion assay. Type of assay: functional, cell-based. The following applies: K562, 96 h. The essentials: (§1)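 Cells grown in DMEM or RPMI with 10% FBS and penicillin-streptomycin. Seeded at 1.0 × 10^5 cells/mL/well in 6-well dishes; compounds were added 24 h later at various concentrations. Viable cells were counted by trypan blue exclusion from duplicate wells after 96 h of treatment, giving a dose-response endpoint.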

A further assay relates to DU-145. Kind of assay: Cytotoxicity against androgen receptor-deficient human DU145 cells after 96 hrs by trypan blue exclusion assay. Type of assay: functional, cell-based. The following applies: DU-145, 96 h. The essentials: as §1
Assay [1] concerns HeLa. Kind of assay: Inhibition of cytoplasmic microtubule polymerization in human HeLa cells at 0.005 uM after 18 hrs by FITC-conjugated DAPI staining based fluorescence microscopy. Type of assay: cell-based. A digest of the protocol: (§2)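 HeLa grown on glass coverslips and exposed for 18 h to test agent (0.25 or 0.5 μM), paclitaxel or vincristine (0.005 μM), or DMSO. Cells were fixed in 4% paraformaldehyde, blocked, permeabilised, and stained with FITC anti-α-tubulin (1:400) and then DAPI (0.5 ug/mL). Mitotic spindles or interphase cytoplasmic microtubules were scored by fluorescence microscopy at 100x.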

The nature of assay [2]: Drug resistant, ratio of IC50 for human MESSA/DX5 cells to IC50 for human MESSA cells. Type of assay: functional, MES-SA. The essentials: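 MES-SA uterine sarcoma cells and the P-glycoprotein-expressing multidrug-resistant MES-SA/DX5 sub-line were grown in DMEM or RPMI with 10% FBS. Cells were plated in 6-well dishes at 1.0 × 10^5 cells/mL/well, dosed at various concentrations 24 h later, and exposed for 96 h. Viable cells were counted by trypan blue exclusion from duplicate wells. The resistant/parental IC50 ratio was taken.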

Assay [3] relates to HeLa. Description: Induction of mitotic arrest in human HeLa cells assessed as unbound chromosome outside metaphase plate at 0.005 uM after 18 hrs by FITC-conjugated DAPI staining based fluorescence microscopy. Type of assay: functional, cell-based. A digest of the protocol:
as §2

Assay [4] in a line: Cytotoxicity against human MESSA/DX5 cells after 96 hrs by trypan blue exclusion assay. Type of assay: functional, cell-based. The following applies: MES-SA/Dx5, 96 h. The essentials:
as §1

A short description of assay [5]: Cytotoxicity against human MES-SA cells after 96 hrs by trypan blue exclusion assay. Type of assay: functional, cell-based. A digest of the protocol: as §1

pIC50: −log10 of the molar value. Activity calls are given as the source filed them. The rule behind the calls is not given here.

For the molecule `COc1cc(C(=O)/C=C\Nc2ccc(OC(F)(F)F)cc2)cc(OC)c1OC`, the pIC50 in the assay on K562 was 4.70; in the assay on DU-145, 5.52.

For `COc1cc(C(=O)/C=C\Nc2cnc3ccccc3c2)cc(OC)c1OC`, the negative logarithm of the IC50 (pIC50) was 6.12 with K562 and 6.30 in the assay on DU-145.

`COc1cc(C(=O)/C=C\Nc2ccc3[nH]ccc3c2)c(Br)c(OC)c1OC`: the figures for the pIC50 in the assay with K562 and in the assay on DU-145 were 6.70 and 6.82, respectively.

Turning to `CC(=O)O[C@H]1C(=O)[C@@]2(C)[C@H]([C@H](OC(=O)c3ccccc3)[C@]3(O)C[C@H](OC(=O)[C@H](O)[C@@H](NC(=O)c4ccccc4)c4ccccc4)C(C)=C1C3(C)C)[C@]1(OC(C)=O)CO[C@@H]1C[C@@H]2O` [PACLITAXEL], the inhibition result in the assay on HeLa [1] was “inactive”. The “Ratio IC50” value in assay [2] was above 100. In addition, the outcome in the assay on HeLa [3] was Active. The negative-log IC50 (pIC50) in assay [4] was 6.12; in assay [5], 8.40.

Turning to `COc1ccc(C(=O)/C=C\Nc2cc(OC)c(OC)c(OC)c2)cc1`, the values for the negative-log IC50 (pIC50) in the assay with K562 and in the assay on DU-145 were 4.12 and 4.30, respectively.

For the molecule `COc1cc(C(=O)/C=C\Nc2cccc3cc[nH]c23)cc(OC)c1OC`, the pIC50 with K562 and in the assay on DU-145 was 5.60 throughout.

For the molecule `COc1cc(C(=O)/C=C\Nc2ccc(C(F)(F)F)cc2)cc(OC)c1OC`, the pIC50 in the assay on K562 and with DU-145 was 6.30 each time.

Take `COc1ccc(N/C=C\C(=O)c2c(OC)cc(OC)cc2OC)cc1`: the pIC50 in the assay on K562 and in the assay on DU-145 was 4.12 in each case.

On to `COc1ccc(N/C=C\C(=O)c2cc(OC)c(OC)c(OC)c2)cc1N`, for which the values for the pIC50 in the assay with K562 and in the assay on DU-145 were 6.60 and 7.00, respectively.

In the case of `COc1cc(C(=O)/C=C\Nc2ccc3cc[nH]c3c2)cc(OC)c1OC`, the pIC50 in the assay on K562 is 6.70; in the assay with DU-145 it was 7.00.

As to `COc1cc(C(=O)/C=C\Nc2cccc(O)c2)cc(OC)c1OC`, the pIC50 with K562 was 6.30; with DU-145, 6.12.

As for `COc1ccc(N/C=C\C(=O)c2cc(OC)c(OC)c(OC)c2)cc1O`, the pIC50 with K562 and with DU-145 was 7.00 each time.

With `COc1cc(C(=O)/C=C\Nc2ccc3[nH]c(C)cc3c2)cc(OC)c1OC`, the pIC50 in the assay on K562 is 6.12; in the assay on DU-145 it was 6.22.

With `COc1cc(C(=O)/C=C\Nc2ccccc2O)cc(OC)c1OC`, the negative-log IC50 (pIC50) in the assay with K562 is 6.30; in the assay with DU-145, 6.60.

`COc1cc(C(=O)/C=C\Nc2ccc3[nH]ccc3c2)cc(OC)c1OC`: the negative-log IC50 (pIC50) in the assay with K562 is 6.30; in the assay with DU-145 it was 6.70.

Take `COc1ccc(N/C=C\C(=O)c2cc(OC)c(OC)c(OC)c2)cc1F`: the pIC50 in the assay on K562 and with DU-145 was 6.60 each time.

In the case of `COc1cc(OC)c(N/C=C\C(=O)c2cc(OC)c(OC)c(OC)c2)c(OC)c1`, the negative logarithm of the IC50 (pIC50) in the assay on K562 was 4.30; in the assay with DU-145, 4.12.

In the case of `COc1cc(N/C=C\C(=O)c2cc(OC)c(OC)c(OC)c2)cc(OC)c1OC`, the negative logarithm of the IC50 (pIC50) in the assay on K562 is 4.60; in the assay on DU-145, 4.40.

Take `COc1cc(C(=O)/C=C\Nc2ccc(Cl)cc2)cc(OC)c1OC`: the negative logarithm of the IC50 (pIC50) with K562 is 6.60; in the assay on DU-145, 6.30.

Turning to `COc1cc(OC)c(C(=O)/C=C\Nc2cc(OC)c(OC)c(OC)c2)c(OC)c1`, the pIC50 is 4.12 in the assay with K562 and 4.46 with DU-145.

On to `COc1cc(C(=O)/C=C\Nc2cc(O)ccc2Cl)cc(OC)c1OC`, for which the pIC50 was 5.60 in the assay on K562 and 6.12 with DU-145.

As for `COc1ccc(N/C=C\C(=O)c2cc(OC)c(OC)c(OC)c2Br)cc1`, the negative logarithm of the IC50 (pIC50) in the assay on K562 was 6.60; with DU-145 it was 6.70.

On to `COc1ccc(N/C=C\C(=O)c2cc(OC)c(OC)c(OC)c2[N+](=O)[O-])cc1`, for which the pIC50 with K562 and with DU-145 was 6.22 throughout.

As for `COc1ccc(N/C=C\C(=O)c2cc(OC)c(OC)c(OC)c2Cl)cc1O`, the pIC50 with K562 is 6.60; in the assay with DU-145, 6.70.

Consider `COc1cc(C(=O)/C=C\Nc2ccccc2O)c(Br)c(OC)c1OC`, for which the results for the pIC50 with K562 and in the assay on DU-145 were 6.70 and 6.60, respectively.

Regarding `COc1ccc(N/C=C\C(=O)c2ccc(OC)cc2)cc1`, the negative logarithm of the IC50 (pIC50) with K562 is 4.00; with DU-145 it was 4.12.

`COc1cc(OC)c(C(=O)/C=C\Nc2ccc(Cl)cc2)c(OC)c1`: the negative logarithm of the IC50 (pIC50) in the assay with K562 and in the assay with DU-145 was 4.60 throughout.

For `COc1ccc(N/C=C\C(=O)c2c(OC)cc(OC)cc2OC)c(OC)c1`, the pIC50 in the assay on K562 and in the assay on DU-145 was 4.12 throughout.

For the molecule `COc1ccc(N/C=C\C(=O)c2cc(OC)c(OC)c(OC)c2)cc1Cl`, the pIC50 in the assay with K562 is 6.60; in the assay on DU-145, 6.70.

Take `COc1ccccc1N/C=C\C(=O)c1cc(OC)c(OC)c(OC)c1`: the pIC50 with K562 and in the assay with DU-145 was 5.60 in each case.

With `COc1cc(OC)c(C(=O)/C=C\Nc2ccccc2O)c(OC)c1`, the pIC50 is 4.12 in the assay on K562 and 4.60 with DU-145.

Consider `COc1ccc(N/C=C\C(=O)c2cc(OC)c(OC)c(OC)c2)cc1`, for which the negative logarithm of the IC50 (pIC50) in the assay with K562 and in the assay with DU-145 was 6.30 each time.

Consider `COc1cc(OC)c(N/C=C\C(=O)c2c(OC)cc(OC)cc2OC)c(OC)c1`, for which the pIC50 was 4.30 in the assay with K562 and 4.12 with DU-145.

For the molecule `COc1cc(C(=O)/C=C\Nc2cccc3[nH]ncc23)cc(OC)c1OC`, the negative-log IC50 (pIC50) with K562 was 5.60; with DU-145 it was 6.12.
